Measurements as given in the EternaBench riboswitch data.

System: MS2 coat protein
Assay: apparent Kd, MS2 coat protein; higher = weaker binding; RNA-MaP array; FMN 200 µM where present
How it was run: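 The apparent Kd is reported as the median of filtered per-cluster binding-curve fits. To get these curves, designs transcribed by stalled E. coli RNA polymerase on Illumina sequencing-chip clusters were titrated with SNAP-549-labelled MS2 coat protein from 0.7 or 1.5 nM, doubling to 3 µM. Titrations were run without and then with constant ligand in 100 mM Tris-HCl pH 7.5, 80 mM KCl, 4 mM MgCl2, BSA, DTT, yeast tRNA and Tween-20, and green signal was normalised to red-channel RNA signal and control-cluster median Fmax.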

[1] = designed as: OFF switch for flavin mononucleotide, no ligand
[2] = ligand present: flavin mononucleotide, designed as: OFF switch for flavin mononucleotide
[3] = designed as: ON switch for flavin mononucleotide, no ligand
[4] = ligand present: flavin mononucleotide, designed as: ON switch for flavin mononucleotide

Sequence | apparent Kd [1] | apparent Kd [2] | apparent Kd [3] | apparent Kd [4]
AACUAUGUAUUUAUAGUGUCUGACAGAAGGCAAUAGGUUGUGACCGACAUGAGGAUCACCCAUGUUGAGGAUAUGUCUAGCUAC | 40.4 nM | 264 nM |  | 
AACUCGUCAGGAUAUGCGCGCAGUUACUACGCUUCGCAAUUGCAGAAGGGACAUGAGGAUCACCCAUGUAGGUC | 46.9 nM | 48 nM |  | 
AACUGACAUGAGGAUCACCCAUGUCAGGAUAUGAUUUGACGAAAUAAAACACGUCAUAUCAGAAGGGACAUGGA | 26.5 nM | 48.6 nM |  | 
AACUGACAUGAGGAUCACCCAUGUCAGGAUAUGAUUUGACGAAAUAAAAUAAGUCAUAUCAGAAGGGACAUGGA | 25.9 nM | 46.9 nM |  | 
AAGAAGGACGCAGGAUAUCCAGGACCUCCCGCAGGAGAAGGGCGAAACAUGAGGAUCACCCAUACAUGAGGAUCACCCAUGUAA | 33 nM | 36.3 nM |  | 
AAGAAGUCAGGAUAUCCAUGGCGGCACUUGCGUGGUGGCGUGGAGAAGGGACAUGAGGAUCACCCAUGUAAAGC | 47.1 nM | 32.8 nM |  | 
AAGAAGUCAGGAUAUCCUGCUCGUCACUUGCGUGAUGAGUAGGAGAAGGGACAUGAGGAUCACCCAUGUAAAGA | 54.3 nM | 51.5 nM |  | 
AAGAAGUGAGGAUAUAGUUGCACUAGCUAAUGCUAGUGCAACUAGAAGGCACAUGAGGAUCACCCAUGUAAAAG | 29.1 nM | 41.9 nM |  | 
AAGAGCGAUUCUCCCUUCCUACAUGAGGAUCACCCAUGUACGAGAAGGCGCCGUGUAUACCACGGUGAGGAUAUCGUACGUUAC | 5.23 nM | 10.3 nM |  | 
AAGAUACAUGAGGAUCACCCAUGUGAGGAUAUGUGUAUCCCUAAAAAAGUGUGGGACCACAGAAGGUACUUGGA | 61.7 nM | 55.4 nM |  | 
AAGAUGCGGAUAGGAUAUGGAAAUAAAUAAAGACCAGAAGGAUUGGUCACACAACAUGAGGAUCACCCAUGUGUGUGUUGUGAA | 13.9 nM | 10.6 nM |  | 
AAGCCACAUGAGGAUCACCCAUGUCAGGAUAUCUCGAAAAGCAUAGAAAUAUGCGAAGAGAGAAGGGACUACUC | 43.1 nM | 67.7 nM |  | 
AAGCCCUGAGGAUAUCCCAACUCGCACAUGAGGAUCACCCAUGUCCUCCUCUGGGCUUCGGGAGAAGGCAGGUCUC | 43.1 nM | 114 nM |  | 
AAGCUGGUAGGAUAUACUAGGGCAACUAAUGCGCCGAUAGGACAUGAGGAUCACCCAUGUAGAAGGGCCAGAAA | 80.1 nM | 93.1 nM |  | 
AAGGCGAGAGGAUAUACAUGAGGAUCACCCAUGUGUCGGCCCUCCGCAUAUGCCUUGUGUAGAAGGCUCCCGAA | 16.5 nM | 22.9 nM |  | 
AAGUAGUGUGUGAGGAUAUUGGUGGAAUGACAUAUUAAGAAGGCACAUGAGGAUCACCCAUGUGGGUUGUCACG | 49.2 nM | 120 nM |  | 
AAGUAUGGAGGAUAUACAUGGAUAUACAUUCAUGUGGACCUACAUGAGGAUCACCCAUGUAGAAGGCCAUAAUA | 30.7 nM | 16.6 nM |  | 
AAGUCACGAAUAAUAAUAAGAUCUACAUGAGGAUCACCCAUGUAGGAUAUGCAGUGGAAUACACUGCAGAAGGACAUACGUGAC | 14.1 nM | 16.7 nM |  | 
AAGUCAGCAGGAUAUGCGAUGGUGUGCUAGGUAGCUUGCCCACAUGAGGAUCACCCAUGUAGAAGGGCUGGCUA | 13.2 nM | 12.1 nM |  | 
AAGUCGAGCGUGAGGAUAUCGUUCGAACGACAGAACGAGAAGGCACAUGAGGAUCACCCAUGUGAUUAAGUUCA | 15.8 nM | 18.6 nM |  | 
AAGUCGUGAGGAUAUACAUGGAUAUACAUUUAUGUAGAACUACAUGAGGAUCACCCAUGUAGAAGGCACGAAUA | 56.2 nM | 147 nM |  | 
AAGUCUGUACGAGGAUAUCAGUUGUAUCUAAAUUCAACAUGAGGAUCACCCAUGUUGCAAUAGGGUGAGAAGGCGUGUGGGCAA |  |  | 70.1 nM | 21.6 nM

Sequence | apparent Kd [1] | apparent Kd [2] | apparent Kd [3] | apparent Kd [4]
AAGUUUGUACGAGGAUAUCAGUUGUAUCUAAAUUCAACAUGAGGAUCACCCAUGUUGCAAUGGAGUGAGAAGGCGUGUGGGCAA |  |  | 31.3 nM | 22.8 nM
AAUAAACACACAGGAUAUAGCAUCGUCGUUGCGAACUUAGCGACGACGAUGCUAGAAGGGUGAACACAUGAGGAUCACCCAUGU |  |  |  | 38.4 nM
AAUAAACAUGAGGAUCACCCAUGUCAGGAUAUGCGUCUAUCCUUAUUGCAUAGAUACGGCAGAAGGGACUAAUG | 31.9 nM | 56.9 nM |  | 
AAUAAACUCACAGGAUAUAGCAGAGGUCGCGUGAACUUACAGACGACGAGGCUAGAAGGGUGACCACAUGAGGAUCACCCAUGU |  |  | 312 nM | 65.4 nM
AAUAAACUCACAGGAUAUAGCAGAGGUCGCGUGAACUUACAGACGACUAUGCUAGAAGGGUGACCACAUGAGGAUCACCCAUGU |  |  | 869 nM | 149 nM
AAUAAACUCACAGGAUAUAGCAGAGGUCGCGUGUACUUACAGGCGACUAUGCUAGAAGGGUGACCACAUGAGGAUCACCCAUGU |  |  | 746 nM | 137 nM
AAUAAACUCACAGGAUAUAGCAUAGGUCGCCUGAACUUACAGGCGACUAUGCUAGAAGGGUGACCACAUGAGGAUCACCCAUGU |  |  | 847 nM | 168 nM
AAUAACAGAGGAUAUACUAUUUUAUGUGUUUGUUAUUUUGAACAUGAGGAUCACCCAUGUAGAAGGCUGAAUAA | 25 nM | 27.2 nM |  | 
AAUAACAGAGGAUAUACUAUUUUAUGUGUUUGUUGUUUUAAACAUGAGGAUCACCCAUGUAGAAGGCUGAUUGA | 38.2 nM | 45.4 nM |  | 
AAUAACAGAGGAUAUACUGUUUUAUGUGUUUGUUGUUUUGAACAUGAGGAUCACCCAUGUAGAAGGCUGAAUGA | 28.1 nM | 25.9 nM |  | 
AAUAAUGUGAAGGAUAUCACUAGCGAUAGCUAGUGAGAAGGUCACACAUGAGGAUCACCCAUGUGUUCCAAUAA | 43.2 nM | 172 nM |  | 
AAUAAUUAGUAAGGAUAUACUAGCGAUUAGCUUGUAGAAGGUACAGUCUUAUGUAUAACAAAUUAACAUGAGGAUCACCCAUGU |  |  | 10.2 nM | 7.39 nM
AAUAAUUAGUAAGGAUAUACUAGUGAUUAGCUUGUAGAAGGUACAGUCUUAUGUAUAACAAAUUAACAUGAGGAUCACCCAUGU |  |  | 8.8 nM | 8.1 nM
AAUAGACAUGAGGAUCACCCAUGUGUAUAUGGGAGAGGAUAUACGGGACACAAGGGCGGAGUAGAAGGCUCGAGAC |  |  | 149 nM | 146 nM
AAUAGCUGAGGAUAUACAUGAGGAUCACCCAUGUAUUAGUAGGCUGGGAAUAAAUCGUGUAGAAGGCAGGAUGA | 16 nM | 27.2 nM |  | 
AAUAGUACAGGAUAUACAUGAGGAUCACCCAUGUGAAAAUUAAGUGGCGUACCACAAAGUAGAAGGGUACUGGA | 22.8 nM | 71.4 nM |  | 
AAUAUAAAGAGCUGGUAAACUCAAACAUGAGGAUCACCCAUGUAGGAUAUCAGCACGAUAAGUGCUGAGAAGGACAUCCAGCUC | 15.9 nM | 15.4 nM |  | 
AAUAUAAAGCAGAAGGCCUUAUUACAUGAGGAUCACCCAUGUAAUCGUGGGAGGAUAUGCAUGAUACAAGUACGUUUGGUAGGA |  |  | 8.76 nM | 5.22 nM
AAUAUACAUGAGGAUCACCCAUGUUUUGGUGUAUGAGGAUAUAAAAACAAUUACAUAAAAUUAGAAGGCAUAACUA |  |  | 28.2 nM | 24 nM
AAUAUGUCAUCAGGAUAUCGAGACCGGCGAGUACGAGAAGGGAUGACAUGAGGAUCACCCAUGUGAGACGCGUGAUUUGCAGGU | 105 nM | 304 nM |  | 
AAUAUGUUGCAGAAGGUUAUAUUUUUUUCGUUCCUCAUGACAUGAGGAUCACCCAUGUAUUUGUUGAAGGAUAUGCAAUAUAUU | 19.9 nM | 17.6 nM |  | 
